From ChEMBL document CHEMBL1275249, “Meropenem dosing in critically ill patients with sepsis receiving high-volume continuous venovenous hemofiltration” (Antimicrob Agents Chemother, 2010)
≈ marks a conversion by molar mass, not a printed value.

What was measured:
Homo sapiens [1] = experiment: Ultrafiltration flow rate in critically ill patient with sepsis receiving high-volume continuous venovenous hemofiltration at […], iv administered every 8 hrs by HPLC method; type: ADME, organism-based; design: route intravenous; conditions: in vivo
Homo sapiens [2] = experiment: Hemofiltration clearance in critically ill patient with sepsis receiving high-volume continuous venovenous hemofiltration at […], iv administered every 8 hrs by HPLC method; type: ADME, organism-based; design: route intravenous; conditions: in vivo
Summary of the method: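 Same 1,000 mg q8h IV bolus regimen on CVVHF. Filter was changed if it was over 3 h old at the start of sampling. Pre- and postfilter blood and ultrafiltrate were collected at matched times over 0–480 min, and all ultrafiltrate was collected for the interval. Concentrations were measured by HPLC-UV. CVVHF clearance = ultrafiltrate amount/AUC0-8; […].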

[3] = fT>MIC in patient with acute kidney injury infected with Burkholderia pseudomallei; type: functional
Summary of the method: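 Ten critically ill septic patients with AKI on high-volume CVVHF received meropenem 1,000 mg every 8 h as a central-venous bolus. Plasma was assayed by HPLC-UV at 298 nm with an ertapenem internal standard. Concentration-time data were compared with an MIC of 4 mg/liter.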

[4] = test system: Burkholderia pseudomallei; experiment: Antimicrobial activity against Burkholderia pseudomallei; type: functional
Homo sapiens [5] = experiment: Clearance not mediated by CVVHF in critically ill patient with sepsis at […], iv administered every 8 hrs by HPLC method; type: ADME, organism-based; design: route intravenous; conditions: in vivo
Homo sapiens [6] = organism: Homo sapiens; experiment: Plasma protein binding in patient with acute kidney injury; type: ADME, organism-based
[7] = Cmax in critically ill patient with sepsis at […], iv administered every 8 hrs by HPLC method; type: ADME, organism-based; design: route intravenous; conditions: human, in vivo
Summary of the method: (§1)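 Meropenem 1,000 mg as reconstituted IV bolus via central venous catheter every 8 h in septic ICU patients on CVVHF. Plasma sampled predose and at 15–480 min, plus 0–8 h urine. Levels measured by validated C18 HPLC-UV at 298 nm with ertapenem internal standard. Noncompartmental analysis used linear trapezoidal AUC0-8 and AUMC, and λz from 2–8 h log-linear regression.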

[8] = Renal clearance in critically ill patient with sepsis at […], iv administered every 8 hrs by HPLC method; type: ADME, organism-based, Kidney; design: route intravenous; conditions: human, in vivo, read-out: CL_renal (converted); summary of the method: as §1

## C[C@@H](O)[C@H]1C(=O)N2C(C(=O)O)=C(S[C@@H]3CN[C@H](C(=O)N(C)C)C3)[C@H](C)[C@H]12 [MEROPENEM]
Homo sapiens [1]
  Activity: 4.4 L/h
Homo sapiens [2]
  CL: 3.5 L/h
[3]
  fT>MIC: 40%
[4]
  MIC90: 4 µg/mL (≈ 10.4 µM)
Homo sapiens [5]
  CL: 2.4 L/h
Homo sapiens [6]
  Activity: 2%
[7]
  Cmax: 56.6 µg/mL
[8]
  CL renal at 8 h: 0.0833 mL/min
